Series [1] concerns Staphylococcus aureus USA400. Put plainly: MIC determination. Particulars: USA400, read-out: MIC USA400. The class given is cell-based.
Series [2] deals with Staphylococcus aureus Mu50. Put plainly: MIC determination. Particulars: MU50, read-out: MIC Mu50. The series is classed as cell-based.
Series [3] concerns biofilm. Particulars: lower concentrations ineffective; cited from earlier work.
In series [4] the test system is Staphylococcus aureus UAMS-1. Put plainly: MIC determination. The series is classed as cell-based. Particulars: UAMS1, read-out: MIC UAMS-1.
In series [5] the test system is S. aureus UAMS-1 biofilms. Put plainly: Disruption of established biofilms. The series is classed as cell-based, Staphylococcus aureus. Particulars: UAMS-1, at 6.25 μM.
For series [6], the system named is S. aureus USA300 biofilms. Put plainly: Inhibition of biofilm formation. The class given is cell-based, Staphylococcus aureus. Particulars: USA300, between 3.1 and 12.5 μM.
Series [7] has as its system Staphylococcus aureus USA300. Put plainly: MIC determination. The series is classed as cell-based. Particulars: USA300, read-out: MIC SA.
The test system of series [8] is S. aureus USA200 biofilms. Put plainly: Disruption of established 24 h biofilms. The class given is cell-based, Staphylococcus aureus. Particulars: USA200, at 6.25 μM.
Series [9] has as its system Staphylococcus aureus USA200. Put plainly: MIC determination. The class given is cell-based. Particulars: USA200, read-out: MIC USA200.
The subject of series [10] is S. aureus USA400 biofilms. Put plainly: Disruption of established 24 h biofilms. The series is classed as cell-based, Staphylococcus aureus.
Series [11] relates to S. aureus USA400 biofilms. Put plainly: Inhibition of biofilm formation. The class given is cell-based, Staphylococcus aureus. Particulars: USA400, all tested concentrations from 1.56 to 12.5 μM.
Series [12] has as its system S. aureus USA300 biofilms. Put plainly: Disruption of established 24 h biofilms. The series is classed as cell-based, Staphylococcus aureus. Particulars: USA300 24 h biofilm. A digest of the protocol: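 USA300 from log phase was grown in wells for 24 h at 37°C to form biofilms, then washed with saline. The 10X test compound, alone or with daptomycin or vancomycin, was added with fresh TSB for another 24 h at 37°C. In combinations the test compound ran 1.56-0.20 µM and the antibiotic 6.25-0.78 µM. Daptomycin medium had 2 mM Ca2+. Wells got fresh TSB plus XTT for 2 h at 37°C, then A450 was read as % of untreated biofilm.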

Series [13] has as its system Klebsiella pneumoniae. Put plainly: MIC determination. The series is classed as cell-based. Particulars: K. pneumoniae.
Series [14] concerns Pseudomonas aeruginosa PAO1. Put plainly: MIC determination. The class given is cell-based. Particulars: PAO1, read-out: MIC PA.

≈ marks a conversion by molar mass, not a printed value. Bounds are passed on as bounds.

Consider `CCCCCCCCCC(=O)N[C@@H](Cc1c[nH]c2ccccc12)C(=O)N[C@H](CC(N)=O)C(=O)N[C@@H](CC(=O)O)C(=O)N[C@@H]1C(=O)NCC(=O)N[C@@H](CCCN)C(=O)N[C@@H](CC(=O)O)C(=O)N[C@H](C)C(=O)N[C@@H](CC(=O)O)C(=O)NCC(=O)N[C@H](CO)C(=O)N[C@@H]([C@H](C)CC(=O)O)C(=O)N[C@@H](CC(=O)c2ccccc2N)C(=O)O[C@@H]1C` [Daptomycin], for which the MIC is 0.78 µM (≈ 1.26 µg/mL) in [1]; 3.1 µM (≈ 5.02 µg/mL) in [2]; over 12.5 µM in series [4]; 0.78 µM (≈ 1.26 µg/mL) in series [7]; 0.78 µM (≈ 1.26 µg/mL) in series [9]. The “concentration with anti-biofilm activity” value in [3] is recorded as 5 mg/mL. In addition, the established biofilms disrupted in [5] is ~ 70%; in [8], 80%. For the same molecule, in series [6], the “inhibition of biofilm growth” value amounted to 80%. For the same molecule, the “concentration disrupting established biofilms” value in [10] was 6.2 to 12.5 µM. The “inhibition of biofilm formation” value in series [11] is 100%.
As to `CN[C@H](CC(C)C)C(=O)N[C@H]1C(=O)N[C@@H](CC(N)=O)C(=O)N[C@H]2C(=O)N[C@H]3C(=O)N[C@H](C(=O)N[C@H](C(=O)O)c4cc(O)cc(O)c4-c4cc3ccc4O)[C@H](O)c3ccc(c(Cl)c3)Oc3cc2cc(c3O[C@@H]2O[C@H](CO)[C@@H](O)[C@H](O)[C@H]2O[C@H]2C[C@](C)(N)[C@H](O)[C@H](C)O2)Oc2ccc(cc2Cl)[C@H]1O` [Vancomycin], the minimum inhibitory concentration (MIC) is 0.78 µM (≈ 1.13 µg/mL) in series [1]; 1.56 µM (≈ 2.26 µg/mL) in [2]; over 12.5 µM in [4]; 0.78 µM (≈ 1.13 µg/mL) in [7]; 0.35 µM (≈ 0.507 µg/mL) in series [9]; over 25 µM in series [14]. The biofilm disruption alone result in series [12] (3.1 μM vancomycin by itself) is recorded as “unable to completely disrupt the biofilm”. Also, the “biofilm disruption by combination” value in series [12] (3.1 μM vancomycin with 0.20 μM C14-RRR) is listed as “disrupt nearly all the biofilms”. For the same molecule, the established biofilms disrupted in series [5] is ~ 70%; in [8], 80%. The “inhibition of biofilm growth” value in series [6] stood at 80%. The “concentration disrupting established biofilms” value in [10] fell in the range of 6.2 to 12.5 µM. Also, the “inhibition of biofilm formation” value in [11] amounted to 100%. Moreover, in series [13], the “MIC KP” value was over 25 µM.

As usually defined, the MIC is the least concentration at which growth counts as inhibited.

The values are drawn from paper PMC4524557 (RSC advances, 2015).
